Measurements taken from publication PMC4955388 (Bioorganic & medicinal chemistry letters, 2016).
Read-outs that look alike come from different tables or passages of the source.

How the values were obtained:
[1] = Intrinsic clearance in rat hepatic microsomes and predicted hepatic clearance; assay type: in vitro ADME; conditions: for Rat CLHEP (predicted hepatic clearance): calculated from rat microsomal CLINT; for CLint scaled at 1 µM: rat, liver microsomes
[2] = assay type: in vivo, rat; conditions: 1 h; for Concentration, Plasma HPV: hepatic portal vein
Procedure, shortened: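 Rats received 10 mg/kg test compound orally, with vehicle or co-dosed with 1-aminobenzotriazole, a pan-irreversible cytochrome P450 inhibitor. At 1 h, concentrations were measured in systemic plasma, hepatic portal vein plasma and brain.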

[3] = po 10 mg/kg with vehicle (no ABT)

Row | Rat CLHEP (predicted hepatic clearance) [1] | CLint scaled at 1 µM [1] | SMILES | Concentration, Brain ([2]; po 10 mg/kg co-dosed with ABT) | Concentration, Plasma systemic ([2]; po 10 mg/kg co-dosed with ABT) | Concentration, Plasma HPV ([2]; po 10 mg/kg co-dosed with ABT) | Concentration, Brain [2, 3] | Concentration, Plasma systemic [2, 3] | Concentration, Plasma HPV [2, 3]
1 | 68.2 mL/min/kg | 2700 mL/min/kg | Cc1ccc(S(=O)(=O)n2ccc(NC(=O)c3ccccn3)c2)cc1 [11l] | – | – | – | – | – | –
2 | 68.8 mL/min/kg | 4040 mL/min/kg | Cc1cccc(S(=O)(=O)n2ccc(NC(=O)c3ccccn3)c2)c1 [11m] | – | – | – | – | – | –

More lines, now with the values behind:

Row | SMILES | Rat CLHEP (predicted hepatic clearance) [1] | CLint scaled at 1 µM [1] | Concentration, Brain ([2]; po 10 mg/kg co-dosed with ABT) | Concentration, Plasma systemic ([2]; po 10 mg/kg co-dosed with ABT) | Concentration, Plasma HPV ([2]; po 10 mg/kg co-dosed with ABT) | Concentration, Brain [2, 3] | Concentration, Plasma systemic [2, 3] | Concentration, Plasma HPV [2, 3]
3 | O=C(Nc1ccn(S(=O)(=O)c2ccc(Cl)cc2)c1)c1ccccn1 [11o] | 65.9 mL/min/kg | 1130 mL/min/kg | – | – | – | – | – | –
4 | Cc1ccc(S(=O)(=O)n2ccc(NC(=O)c3ccccn3)c2)cc1C [11r, N-(1-((3,4-Dimethylphenyl)sulfonyl)-1H-pyrrol-3-yl)picolinamide] | – | 293 mL/min/kg | – | – | – | – | – | –
5 | Cc1ccc(S(=O)(=O)n2cc(NC(=O)c3ccccn3)cn2)cc1C [11s] | 68.7 mL/min/kg | 3800 mL/min/kg | – | – | – | – | – | –
6 | Cc1cc(S(=O)(=O)n2ccc(NC(=O)c3ccccn3)c2)ccc1Cl [11t] | 68.6 mL/min/kg | 3440 mL/min/kg | 175.5 ng/mg or g | 198.5 ng/mg or g | 764.5 ng/mg or g | 8.1 ng/mg or g | 7.4 ng/mg or g | 731 ng/mg or g
